Laboratory results published in ChEMBL document CHEMBL5096213 (Bioorg Med Chem, 2022).
Converted amounts (≈) assume the structure as drawn.

Key:
[1] = system: Mycobacterium tuberculosis variant bovis; assay: Antimycobacterial activity against Mycobacterium bovis BCG Pasteur ATCC35734 assessed as inhibition of bacterial growth incubated for 5 days by broth microdilution method; type: functional; settings: BCG Pasteur ATCC35734, 120 h, time 5 day
Outline: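 M. bovis BCG Pasteur grown to mid-log (OD600 0.4–0.6), seeded at OD600 0.05 into 2-fold serial compound dilutions in complete Middlebrook 7H9, neutral pH. Incubation 5 days, 37 °C, shaking 90 rpm, humidified. […] At least two experiments, means reported.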

[2] = system: Mycobacterium tuberculosis variant bovis; assay: Potency index, ratio of pyrazinoic-acid MIC50 to test compound MIC50 for antimycobacterial activity against Mycobacterium bovis BCG Pasteur ATCC35734 assessed as inhibition of bacterial growth incubated for 5 days by broth microdilution method; type: functional; settings: time 5 day

| SMILES | MIC50 [1] | Ratio [2] |
| --- | --- | --- |
| CCC(=O)Nc1nccnc1C(=O)O | 1500 µM (≈ 293 µg/mL) | – |
| O=C(O)c1ncccn1 | > 4000 µM | – |
| CN(Cc1ccccc1)c1nccnc1C(=O)O | 700 µM (≈ 170 µg/mL) | – |
| Cc1cnc(C(=O)O)cn1 | 3200 µM (≈ 442 µg/mL) | – |
| O=C(O)c1cncc(Cl)n1 | 1000 µM (≈ 159 µg/mL) | – |
| O=C(O)c1nccnc1Nc1ccccc1 | 400 µM (≈ 86.1 µg/mL) | – |
| CC(=O)Nc1cnc(C(=O)O)c(N)n1 | > 4000 µM | – |
| O=C(O)c1cncc(Br)n1 | 3000 µM (≈ 609 µg/mL) | – |
| O=C(O)c1cnc(NC2CCC2)cn1 | > 2500 µM | – |
| CC(C)CNc1cncc(C(=O)[O-])n1.[Na+] | > 2500 µM | 2.5 |
| Cc1cccc(-c2nccnc2C(=O)O)c1 | 800 µM (≈ 171 µg/mL) | – |
| CCNc1cncc(C(=O)[O-])n1.[Na+] | > 2500 µM | 2.5 |
| O=C(O)c1cnc(-c2ccccc2)cn1 | > 4000 µM | – |
| CC(=O)c1cnccn1 | > 5000 µM | – |
| CC(C)C(=O)Nc1cnc(C(=O)O)c(N)n1 | > 4000 µM | – |
| Cc1ccccc1-c1nccnc1C(=O)O | > 5000 µM | – |
| Nc1nccnc1C(=O)O | 800 µM (≈ 111 µg/mL) | – |
| O=C(O)c1nccnc1N1CCCCC1 | > 2500 µM | – |
| O=C(O)c1nccnc1N1CCCC1 | 4700 µM (≈ 908 µg/mL) | – |
| O=C(O)c1cccnc1 [NIACIN] | 900 µM (≈ 111 µg/mL) | – |
| O=C(O)c1cnccn1 [PYRAZINOIC ACID] | 1000 µM (≈ 124 µg/mL) | – |
| Cc1nccnc1C(=O)O | 3500 µM (≈ 483 µg/mL) | – |
| O=C(O)c1nccnc1Cl | 1800 µM (≈ 285 µg/mL) | – |
| CC(C)(C)Nc1nccnc1C(=O)O | 400 µM (≈ 78.1 µg/mL) | – |
| O=C(O)c1nccnc1NC1CCCC1 | 400 µM (≈ 82.9 µg/mL) | – |
| NS(=O)(=O)c1cnccn1 | > 4000 µM | – |

| SMILES | MIC50 [1] | Ratio [2] |
| --- | --- | --- |
| Cc1ccc(-c2nccnc2C(=O)O)cc1 | 1000 µM (≈ 214 µg/mL) | – |
| CCCNc1cnc(C(=O)O)cn1 | 1400 µM (≈ 254 µg/mL) | – |
| CC(=O)NS(=O)(=O)c1cnccn1 | > 4000 µM | – |
| O=C(O)c1cnc2ccccc2n1 | 700 µM (≈ 122 µg/mL) | – |
| CC(C)CNc1cnc(C(=O)[O-])cn1.[Na+] | 400 µM | 2.5 |
| O=C(O)c1ccccc1 [BENZOIC ACID] | 2200 µM (≈ 269 µg/mL) | – |
| CCNc1cnc(C(=O)[O-])cn1.[Na+] | 1800 µM | 2.5 |
| CC(C)CN(C)c1cnc(C(=O)O)c(N)n1 | 700 µM (≈ 157 µg/mL) | – |
| CCNc1nccnc1C(=O)[O-].[Na+] | 400 µM | 2.5 |
| COc1nccnc1C(=O)O | 2700 µM (≈ 416 µg/mL) | – |
| Cc1cncc(C(=O)O)n1 | 2400 µM (≈ 332 µg/mL) | – |
| O=C(O)c1nccnc1N1CCC2(CC1)CC2 | > 2500 µM | – |
| O=C(O)c1nccnc1O | > 4000 µM | – |
| O=C(O)c1ccncc1 [ISONICOTINIC ACID] | 2700 µM (≈ 332 µg/mL) | – |
| CCC(=O)Nc1cnc(C(=O)O)cn1 | 3500 µM (≈ 683 µg/mL) | – |
| O=C(O)c1nccnc1NC1CCC1 | 400 µM (≈ 77.3 µg/mL) | – |
| O=C(O)c1nccnc1N1CCSCC1 | > 5000 µM | – |
| CCCCN(C)c1cnc(C(=O)O)c(N)n1 | 200 µM (≈ 44.9 µg/mL) | – |
| CCN(CC)c1nccnc1C(=O)O | 3600 µM (≈ 703 µg/mL) | – |
| O=C(O)c1nccnc1-c1ccccc1 | 1500 µM (≈ 300 µg/mL) | – |
| O=C(O)c1cncc(NC2CCC2)n1 | > 2500 µM | – |
| CCCCNc1nccnc1C(=O)O | 600 µM (≈ 117 µg/mL) | – |
| O=C(O)c1cccnn1 | > 5000 µM | – |
| O=C(O)c1ccnnc1 | > 4000 µM | – |
| CCCNc1nccnc1C(=O)O | 200 µM (≈ 36.2 µg/mL) | – |
| CC(C)CN(C)c1nccnc1C(=O)O | 3500 µM (≈ 732 µg/mL) | – |

| SMILES | MIC50 [1] | Ratio [2] |
| --- | --- | --- |
| O=C(O)c1cncc(-c2ccccc2)n1 | 1700 µM (≈ 340 µg/mL) | – |
| O=C(O)c1nccnc1NCc1ccccc1 | 200 µM (≈ 45.8 µg/mL) | – |
| CCC(=O)Nc1cncc(C(=O)O)n1 | 200 µM (≈ 39 µg/mL) | 5 |
| CCCCN(C)c1nccnc1C(=O)O | 2300 µM (≈ 481 µg/mL) | – |
| O=C(O)c1nccnc1Br | > 4000 µM | – |
| NC(=S)c1cnccn1 | 2700 µM (≈ 376 µg/mL) | – |
| CC(C)CNc1nccnc1C(=O)[O-].[Na+] | 200 µM | 2.5 |
| CNc1nccnc1C(=O)O | 700 µM (≈ 107 µg/mL) | – |
| O=C(O)c1ccccn1 [2-PICOLINIC ACID] | 700 µM (≈ 86.2 µg/mL) | – |
| COc1cncc(C(=O)O)n1 | 2000 µM (≈ 308 µg/mL) | – |
| CC(C)Nc1cnc(C(=O)O)c(N)n1 | 1200 µM (≈ 235 µg/mL) | – |
| Nc1cnc(C(=O)O)cn1 | 800 µM (≈ 111 µg/mL) | – |
| c1cnc(-c2nnn[nH]2)cn1 | > 4000 µM | – |
| O=C(O)c1ccncn1 | 2000 µM (≈ 248 µg/mL) | – |
| O=C(O)c1cnc(Cl)cn1 | 1700 µM (≈ 270 µg/mL) | – |
| CC(C)Nc1nccnc1C(=O)O | 20 µM (≈ 3.62 µg/mL) | – |
| O=C(O)c1cncnc1 | > 5000 µM | – |
| O=C(O)c1cnc(O)cn1 | > 3000 µM | – |
| COc1cnc(C(=O)O)cn1 | 3500 µM (≈ 539 µg/mL) | – |
| CCCC(=O)Nc1cnc(C(=O)O)c(N)n1 | > 4000 µM | – |
| O=C(O)c1cnc(Br)cn1 | 2500 µM (≈ 507 µg/mL) | – |
| Nc1cncc(C(=O)O)n1 | 2600 µM (≈ 362 µg/mL) | – |
| O=C(O)c1cncc(O)n1 | > 2400 µM | – |
| O=C(O)c1nccnc1N1CCOCC1 | > 5000 µM | – |
